# E-sel inducer = E-selectin induction in HUVECs, primary screen, imaging, HUVEC, immunofluorescence imaging, single point | P16581 | normalized: neutral wells 0, TNF-alpha wells 100 | activation, % at 7.58 µM | 0.37% of 260,000 active;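 active means mean E-selectin-positive cell signal at least 10% of the positive control, reached in at least 60% of replicates, without over 20% cell loss; inconclusive means no rule given, readout overlaps actives, possibly toxicity-flagged; inactive means the rest, including those meeting only one limit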
# Target sequence (P16581 whole entry, looked up): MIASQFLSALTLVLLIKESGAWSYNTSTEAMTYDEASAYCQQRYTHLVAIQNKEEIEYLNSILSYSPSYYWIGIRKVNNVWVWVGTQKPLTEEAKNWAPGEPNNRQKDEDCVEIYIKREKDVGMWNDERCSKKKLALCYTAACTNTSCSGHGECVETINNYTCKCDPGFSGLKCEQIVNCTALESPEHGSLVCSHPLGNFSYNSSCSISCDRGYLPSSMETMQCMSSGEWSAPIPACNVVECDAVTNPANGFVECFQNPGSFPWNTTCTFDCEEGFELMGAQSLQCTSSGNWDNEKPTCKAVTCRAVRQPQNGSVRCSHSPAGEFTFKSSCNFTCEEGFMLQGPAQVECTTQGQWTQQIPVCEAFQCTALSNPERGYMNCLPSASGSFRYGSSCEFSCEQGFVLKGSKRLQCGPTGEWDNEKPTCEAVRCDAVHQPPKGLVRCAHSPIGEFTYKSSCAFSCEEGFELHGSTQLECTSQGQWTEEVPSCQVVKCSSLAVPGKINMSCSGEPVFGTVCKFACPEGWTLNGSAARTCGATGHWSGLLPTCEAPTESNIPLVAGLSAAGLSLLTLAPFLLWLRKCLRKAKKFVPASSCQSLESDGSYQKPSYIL
#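 Assay system: HUVEC, human umbilical vein endothelial cells / Amount: 3,000 HUVEC/well / Controls: TNF-alpha positive control, DMSO neutral control / Compound dosing: single concentration / Medium: EGM-2 over gelatin coat / Evaluation: percent E-selectin-positive cells / Signal: immunofluorescence imaging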
# C2C12 statin = suppressors of statin myotoxicity in C2C12 myotubes, primary screen, cell-based, single point, plate reader. C2C12 myotubes + simvastatin, ATP luminescence, 48 h; scaled: DMSO 0, geranylgeraniol control 100. rescue of ATP level, % at 7.49 µM. 0.78% of 330,000 active;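 active means mean ATP rescue above about 67%, or every replicate alone reaching that limit, limit read from the data, passing the limit was not always enough; inconclusive means no clear call, values can overlap the other calls; inactive means mean under the limit and some replicate under it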;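 further: myotubes were challenged with 10 µM simvastatin during compound exposure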
# DENV2 CPE = inhibitors of DENV2 cytopathic effect, primary screen, cell-based, plate reader, single concentration | DENV2-infected cells, cytopathic effect rescue | CPE inhibition, % at 9.99 µM | 1.7% of 350,000 active | AID 651640, 2012; in the data active means CPE inhibition above about 20%, passing the limit was not always enough; inconclusive means no clear call, values can overlap the other calls; tested in BHK-21 cells;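 further: 0% = median of neutral control wells and 100% = median of positive control wells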
# * = called active by the depositor; ? = inconclusive; . = no result given; ! = not active in a repeat. The list is not random: actives were taken first. Their share in the collection is about 2.2%.
SMILES,E-sel inducer,C2C12 statin,DENV2 CPE
CCCN1C(=S)SC(C)(C)C1/[N+]([O-])=C/c1cccnc1 (centres undefined),.,-4,.
Cc1cc(Cl)c(S(=O)(=O)N2CCSCC2)cc1OCC(N)=O,.,-6,.
Cc1cccnc1C(NC(=O)C1CCN(Cc2ccc(Cl)cc2)CC1)c1ccccc1 (centres undefined),.,0,6
Cc1noc(C)c1NC(=O)N(C)C[C@H]1OCCCC[C@@H](C)Oc2ccc(NS(=O)(=O)c3cn(C)cn3)cc2C(=O)N([C@H](C)CO)C[C@@H]1C,0,-11,-3
Cc1ccc(-n2nnnc2SCC(=O)N2CCCCC2)cc1,.,-1,.
COc1ccc(S(=O)(=O)N[C@H]2CC[C@H](CC(=O)N3CCN(c4ccccc4)CC3)O[C@H]2CO)cc1,0,5,-7
COC(=O)c1cccnc1-n1c(=O)c2cccnc2n(Cc2cccc([N+](=O)[O-])c2)c1=O,-1,-10,-7
O=C(C=Cc1ccco1)c1ccco1,0,3,-6
O=C(NCCCN1CCCC1=O)c1cc(-c2ccc(F)cc2)nc2ccccc12,.,0,0
COc1ccc(-c2nc3ccccc3s2)cc1,0,.,-10
Cc1noc(C)c1NC(=O)Nc1ccc2c(c1)C(=O)N([C@@H](C)CO)C[C@H](C)[C@@H](CN(C)C(=O)Nc1ccc(C(F)(F)F)cc1)O2,0,-12,-10
CN(C)CC(=O)N1CCCCN2[C@H](C1)[C@H](c1ccc(-c3ccccc3)cc1)[C@@H]2CO,0,20,?
CCOC(=O)N1CCN(C2CC(=O)N(c3ccc(Oc4ccccc4)cc3)C2=O)CC1 (centres undefined),.,126*,.
C[C@@H]1CN([C@H](C)CO)C(=O)c2cc(NC(=O)c3ccccc3)ccc2O[C@@H](C)CCCCO[C@H]1CN(C)Cc1ccc(C(F)(F)F)cc1,1,.,8
CN1c2ccc(-c3ccccc3F)cc2[C@H]2[C@H](CCN2S(=O)(=O)c2ccccc2)[C@@H]1CO,1,-14,21*
CCc1cc(Cn2nc(-c3ccccc3)cc2C(=O)NCC2CC2)on1,0,5,48*
C[C@H]1CCCCO[C@H](CN(C)C(=O)C2CCCCC2)[C@@H](C)CN([C@@H](C)CO)C(=O)c2cc(NC(=O)Nc3ccc4c(c3)OCO4)ccc2O1,0,.,-3
COc1ccc(S(=O)(=O)N(C)C[C@@H]2Oc3ncc(-c4ccncc4)cc3C(=O)N([C@H](C)CO)C[C@H]2C)cc1,0,-10,-1
COc1ccc2c3c([nH]c2c1)[C@H](CO)N(C(=O)C1CCCCC1)CC31CN(C(=O)NC(C)C)C1,0,.,-7
C[C@@H]1CN([C@@H](C)CO)C(=O)Cc2cc(NC(=O)Nc3cccc4ccccc34)ccc2O[C@@H]1CN(C)S(C)(=O)=O,-5,3,66*!
COCC#Cc1ccc([C@@H]2[C@H]3CN(S(=O)(=O)c4ccccc4F)CCCCN3[C@H]2CO)cc1,0,-21,33*
CCCC(=O)Nc1ccc2c(c1)OC[C@H](C)N(Cc1ccc(-c3ccccn3)cc1)C[C@@H](C)[C@@H](OC)CN(C)C2=O,0,-12,-3
Cc1ccc2oc3c(c(=O)c2c1)C(c1cccc(Cl)c1)N(CCCN1CCOCC1)C3=O (centres undefined),1,16,55*
CCCCc1ccc(S(=O)(=O)NCCc2ccncc2)cc1,.,126*,.
C/C=C/c1ccc([C@H]2[C@@H](CO)N(C(=O)CC)[C@H]2CNC(=O)C2CC2)cc1,0,10,3
SMILES,E-sel inducer,C2C12 statin,DENV2 CPE
C=CC[C@@H](CC(=O)N[C@H](CO)Cc1ccccc1)C(=O)N[C@@H](COC(=O)[C@H](CC=C)CC(=O)OC(C)(C)C)Cc1ccccc1,0,-17,79*
CO[C@@H]1CN(C)C(=O)c2ccc(NC(C)=O)cc2OC[C@H](C)N(CCC(F)(F)F)C[C@@H]1C,0,-2,9
C[C@H](CO)N1C[C@H](C)[C@@H](CN(C)S(=O)(=O)c2ccc(F)cc2)OCCCC[C@H](C)Oc2ccc(NC(=O)c3ccccc3)cc2C1=O,0,.,5
CCOC(=O)N1CCN(C(=O)Cc2cccc3ccccc23)CC1,.,1,-9
COc1ccccc1-c1cc2nc(NCCOc3ccccc3)ccn2n1,1,-1,8
COc1ccc(S(=O)(=O)N(C)C[C@@H]2OCc3cnnn3CCCC(=O)N([C@H](C)CO)C[C@H]2C)cc1,0,8,5
O=C(CN1CCOCC1)N[C@H]1CC[C@@H](CCNC(=O)C2CCCCC2)O[C@@H]1CO,0,-2,-9
O=C(CSc1ccc2nnc(-c3ccccn3)n2n1)Nc1ccccc1,0,2,71*
C[C@@H](NC(=O)C[C@@H]1C=C[C@@H](NC(=O)C2CCC2)[C@H](CO)O1)c1ccccc1,1,-2,-8
O=C(Cc1ccccc1)NCC(=O)N/N=C/c1ccc([N+](=O)[O-])s1,.,163*,-2
C[C@@H]1CN([C@H](C)CO)C(=O)c2cccc(NS(=O)(=O)c3ccc(F)cc3)c2O[C@@H]1CN(C)Cc1ccccc1,0,-4,-5
Cc1ccccc1NC(=O)c1onc2c1CCCC2,.,140*,.
CCSc1nc2sc3c(c2c(=O)n1-c1ccc(OC)cc1)CCN(C)C3,0,101*,7
CN1C(=O)c2cc(NC(=O)c3cccc(C(F)(F)F)c3)ccc2OC[C@@H]2O[C@@H](CC(=O)O)CC[C@@H]21,0,-17,-1
O=C(Nc1cccc(Cl)c1)N[C@H]1CC[C@@H](CCNC(=O)C2CCC2)O[C@@H]1CO,0,-3,-2
CC(C)C[C@@H]1NC(=O)[C@H]2C[C@@H](C(=O)NCCCCCNC(=O)CS)[C@@H](c3cccc(OCCO)c3)N2C1=O,.,.,21*
COCCNC(=O)C[C@H]1CC[C@H]2[C@@H](COC[C@H](O)CN2C(=O)Nc2ccccc2OC)O1,0,-18,?
C[C@@H]1CN([C@@H](C)CO)C(=O)c2cc(NC(=O)NC3CCCCC3)ccc2O[C@@H]1CN(C)CC1CCCCC1,.,-2,60*
Cc1ccc(S(=O)(=O)N2CCOCC2)cc1C(=O)Nc1cccc(C(=O)NC2CC2)c1,0,-9,-9
COc1ccccc1-c1cnc2c(c1)C(=O)N([C@@H](C)CO)C[C@H](C)[C@H](CN(C)Cc1cccnc1)O2,0,-4,1
Cc1ccc(S(=O)(=O)N[C@H]2CC[C@@H](CC(=O)NCCCN(C)C)O[C@@H]2CO)cc1,1,-10,-2
C/C=C/c1ccc2c(c1)O[C@H](CN(C)C(C)=O)[C@H](C)CN([C@@H](C)CO)S2(=O)=O,0,-12,45*
C[n+]1cccc(CNC(=O)/C=N/O)c1,.,112*,.
CC(C)NC(=O)N(C)C[C@H]1Oc2ccc(NC(=O)Cc3cn(C)c4ccccc34)cc2C(=O)N([C@@H](C)CO)C[C@@H]1C,2,-13,6
CCC(C(=O)Nc1cccnc1Cl)c1ccccc1 (centres undefined),.,5,-5
O=C(Nc1ccc2ccccc2c1)c1onc2c1CCCC2,.,-22,.

# Screening results from PubChem.
